Laboratory results from publication PMC9298258 (Clinical Pharmacology and Therapeutics, 2021).
Blank lines part the entries; values can stand above or below the molecule they belong to.

Experiments:
subjects with RA = test: Exploratory efficacy in study #2, part B; type: in vivo, human; details: 20 mg q.d.
How it was run: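 RA subjects in phase I part B were assessed at day 1 predose, week 2 and week 4. End points were plasma hsCRP and tender joint count 68 within the ACR core set. Each end point was regressed linearly against model-predicted time above 90% BTK occupancy over a 24-hour dosing interval.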

BTK = BTK (Homo sapiens, UniProt Q06187); test: BTK occupancy test in peripheral blood mononuclear cells; type: in vivo
How it was run: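 PBMC BTK occupancy measured by duplexed homogeneous TR-FRET, reading free and total BTK in the same well. LLOQ was 12 ng/mL; baselines below it were excluded. Study #1 used days 8 and 17, with day-8 predose as baseline. Study #2 sampled at baseline, days 1–7 and up to 120 h post-last-dose, or at PK timepoints. Covalent binding model with BTK-synthesis feedback (ksyn); NONMEM FOCE-I; bootstrap.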

[1] = test system: murine collagen–induced arthritis model; details: cited from earlier work
[2] = cited from earlier work
[3] = Plasma PK of tirabrutinib in two phase I studies; type: in vivo; details: human, oral
Population PK model = type: in vivo, human
How it was run: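 Plasma drug was measured by validated LC-MS/MS with an isotopically labeled internal standard (LLOQ 1.0 ng/mL). Pooled data came from healthy and RA subjects in two phase I studies. The model was two-compartment with first-order absorption, lag time and relative bioavailability, with IIV on CL/F, Vc/F and ka. Fitting used NONMEM FOCE-I. Covariates were screened on CL/F, Vc/F and ka, and bootstrap gave CIs.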

patients with RA = details: cited from earlier work
[4] = bootstrap (N = 1000) final model median estimate
[5] = final PopPK model estimate (RSE%)

BTK, sequence (Q06187 whole entry): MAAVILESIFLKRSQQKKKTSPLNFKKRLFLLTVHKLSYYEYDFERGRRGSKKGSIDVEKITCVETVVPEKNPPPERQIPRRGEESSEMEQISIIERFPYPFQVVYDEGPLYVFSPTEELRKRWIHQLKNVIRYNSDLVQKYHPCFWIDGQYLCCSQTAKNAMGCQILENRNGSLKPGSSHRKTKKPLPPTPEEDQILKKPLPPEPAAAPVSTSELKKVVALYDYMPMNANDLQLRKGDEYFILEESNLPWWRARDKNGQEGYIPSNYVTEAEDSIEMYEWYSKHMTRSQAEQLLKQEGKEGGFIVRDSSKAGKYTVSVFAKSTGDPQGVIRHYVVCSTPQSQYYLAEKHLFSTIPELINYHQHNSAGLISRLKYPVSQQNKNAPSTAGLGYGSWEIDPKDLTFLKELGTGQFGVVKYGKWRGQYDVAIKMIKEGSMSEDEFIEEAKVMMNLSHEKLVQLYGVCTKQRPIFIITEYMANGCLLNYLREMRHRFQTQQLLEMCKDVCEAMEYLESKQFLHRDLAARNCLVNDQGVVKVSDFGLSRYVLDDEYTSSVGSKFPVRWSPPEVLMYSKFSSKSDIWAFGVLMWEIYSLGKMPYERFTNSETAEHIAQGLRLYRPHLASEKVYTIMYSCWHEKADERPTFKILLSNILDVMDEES

Feedback rate constant on protein synthesis from BTK inhibition, ksyn (BTK; [4]): -0.0290 h⁻¹
Feedback rate constant on protein synthesis from BTK inhibition, ksyn (BTK; final PK/PD model estimate (RSE%)): −0.0301 (59) h^−1
half-life [3]: 6.2 to 7.3 h
Absorption lag time (Population PK model; [4]): 0.465 h
Absorption rate constant, ka (Population PK model; [4]): 0.811 h⁻¹
Apparent oral clearance, CL/F (Population PK model; [4]): 62.5 L/h
Apparent oral volume, Vc/F (Population PK model; [4]): 357 L
IIV of CL/F (Population PK model; [4]): 27.1%
IIV of Vc/F (Population PK model; [4]): 53.7%
IIV of ka (Population PK model; [4]): 89.6%
Influence of age on ka (Population PK model; [4]): –1.74
Absorption lag time (Population PK model; [5]): 0.465 (1) h
Absorption rate constant, ka (Population PK model; [5]): 0.800 (14) h^−1
Apparent oral clearance, CL/F (Population PK model; [5]): 62.6 (4) L/h
Apparent oral volume, Vc/F (Population PK model; [5]): 357 (7) L
IIV of ka (Population PK model; [5]): 93.4 (13) %
Influence of age on ka (Population PK model; final PopPK model estimate (RSE%), covariate exponent): –1.74 (26)
Compound: CC#CC(=O)N1CC[C@@H](n2c(=O)n(-c3ccc(Oc4ccccc4)cc3)c3c(N)ncnc32)C1 [tirabrutinib, Tirabrutinib]
change in TJC68 (subjects with RA; week 4 visit): small numerical decrease
change in hsCRP levels (subjects with RA; week 4 visit): small numerical decrease
effects on disease-related outcomes (subjects with RA; exploratory efficacy analysis): modest effects
BTK suppression after multiple dosing (BTK; model and observed fBTK): maintained through a 24‐hour dosing interval
arthritis severity and bone damage [1]: dose‐dependent inhibition
dose proportionality of pharmacokinetics ([2]; 20-to-320 mg dose range): dose‐proportional
tolerability ([2]; patients with B-cell malignancies, 20 to 480 mg q.d.): generally well‐tolerated
absorption following oral administration ([2]; phase I dose escalation study): rapidly absorbed

Compound: C=CC(=O)Nc1cccc(Nc2nc(Nc3ccc(OCCOC)cc3)ncc2F)c1 [spebrutinib]
disease markers in patients with active RA (patients with RA): reduce disease markers

Compound: C[C@H]1CN(C2COC2)CCN1c1ccc(Nc2cc(-c3ccnc(N4CCn5c(cc6c5CC(C)(C)C6)C4=O)c3CO)cn(C)c2=O)nc1 [fenebrutinib]
efficacy in moderate-to-severe RA (patients with RA): comparable with adalimumab
BTK inhibition achieved by the efficacious doses (patients with RA; subjects with RA): 90%
